{"source": "ChEMBL document CHEMBL4680165", "about": "“β-Lactams with antiproliferative and antiapoptotic activity in breast and chemoresistant colon cancer cells” (Eur J Med Chem, 2020)", "key": {"MCF7 [1]": {"test_system": "MCF7", "assay": "Induction of apoptosis in human MCF7 cells assessed as late apoptotic cells after 48 hrs by Annexin V-FITC and propidium iodide staining based flow cytometry", "type": "functional, cell-based", "settings": "dose 10-1000 nM", "summary_of_the_method": "(§1)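 MCF-7 cells were seeded at 1 × 10^5 cells/mL and treated for 48 h at 0.01, 0.1 and 1 µM; vehicle was 0.1% v/v ethanol. Annexin V staining was done on ice in the dark for 30 min in HEPES/NaCl/CaCl2 binding buffer, followed by PI. Flow cytometry scored early apoptotic (Annexin V+/PI−) and late apoptotic (Annexin V+/PI+) cells; total apoptotic is Annexin V-positive cells.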"}, "MCF7 [2]": {"test_system": "MCF7", "assay": "Induction of apoptosis in human MCF7 cells assessed as total apoptotic cells at 0.1 uM after 48 hrs by Annexin V-FITC and propidium iodide staining based flow cytometry (reference value: 10 %)", "type": "functional", "summary_of_the_method": "as §1"}, "MCF7 [3]": {"test_system": "MCF7", "assay": "Cell cycle arrest in human MCF7 cells assessed as accumulation at G2/M phase at 1 uM measured after 24 hrs by PI staining based flow cytometry analysis (reference value: 24 %)", "type": "functional", "summary_of_the_method": "(§2)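 Cells (1 × 10^5/well) were treated at 1 µM for 24, 48 and 72 h; vehicle was 0.1% v/v ethanol. Cells were trypsinised, fixed in ice-cold 70% ethanol overnight at −20 °C, then stained with PI (50 µg/mL) plus DNase-free RNase A (50 µg/mL) at 37 °C for 30 min. DNA content of 10,000 cells per group was read by flow cytometry at 488 nm.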"}, "MCF7 [4]": {"test_system": "MCF7", "assay": "Induction of apoptosis in human MCF7 cells assessed as downregulation of Mcl-1 expression level measured after 48 hrs by Western blot analysis", "type": "functional, cell-based", "settings": "dose 0.05-0.5 µM", "summary_of_the_method": "(§3)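 MCF-7 cells (1 × 10^5 per flask) were treated at 0.05, 0.1 and 0.5 µM for 48 and 72 h; vehicle was 0.1% v/v ethanol. Lysis was in RIPA buffer with protease and phosphatase inhibitors. Equal protein (BCA) was run on 12% SDS-PAGE and blotted for Mcl-1, Bcl-2 and survivin, with GAPDH as loading control and ECL detection. Three independent experiments.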"}, "Bos taurus": {"species_on_record": "Bos taurus", "assay": "Inhibition of bovine brain tubulin polymerization at 10 uM measured at 30 sec interval for 30 mins in presence of GTP by turbidimetry-based spectrophotometric method"}, "HT-29 [5]": {"test_system": "HT-29", "assay": "Induction of apoptosis in human HT29 cells assessed as necrotic cells at 1 uM after 48 hrs by Annexin V-FITC and propidium iodide staining based flow cytometry (reference value: 3 %)", "type": "functional", "summary_of_the_method": "(§4)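 HT-29 cells were treated at 1 µM for 24, 48 and 72 h against an untreated control. Cells were stained with Annexin V in binding buffer (HEPES pH 7.4, NaCl, CaCl2) for 30 min on ice in the dark, washed, resuspended in PI-containing buffer and read at once by flow cytometry. Quadrants: early apoptotic, late apoptotic, necrotic (Annexin V−/PI+).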"}, "MCF7 [6]": {"test_system": "MCF7", "assay": "Induction of apoptosis in human MCF7 cells assessed as downregulation of Bcl-2 expression level measured after 48 hrs by Western blot analysis", "type": "functional, cell-based", "settings": "dose 0.05-0.5 µM", "summary_of_the_method": "as §3"}, "HT-29 [7]": {"test_system": "HT-29", "assay": "Antiangiogenic activity in human HT-29 cells assessed as increase in IL-1RA secretion at 5 uM after 24 hrs by ELISA", "type": "functional, cell-based", "summary_of_the_method": "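HT-29 cells at 5 x 10^4 per well, cultured 24 h and then exposed to 5 µM compound. Conditioned medium collected on ice and stored at -80 °C. Cytokines and angiogenic, vascular-injury and chemokine factors measured by multiplex panels with overnight supernatant incubation (Angiogenesis Panel 1 and Vascular Injury Panel 2 same day). Medium undiluted except 1:4 for Vascular Injury Panel 2. Secretion normalised to lysate protein by BCA.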"}, "MCF7 [8]": {"test_system": "MCF7", "assay": "Cell cycle arrest in human MCF7 cells assessed as accumulation at G2/M phase at 1 uM by PI staining based flow cytometry analysis", "type": "functional", "settings": "TDE = time-dependent effect", "summary_of_the_method": "as §2"}, "HT-29 [9]": {"test_system": "HT-29", "assay": "Cell cycle arrest in human HT-29 cells assessed as accumulation at G2/M phase at 1 uM measured after 72 hrs by PI staining based flow cytometry analysis (reference value: 11 %)", "type": "functional", "summary_of_the_method": "as §2"}, "[10]": {"assay": "Selectivity index, ratio of IC50 for human MCF7 cells to IC50 for human HT-29 cells assessed as reduction in cell viability after 72 hrs by alamar blue assay", "type": "functional"}, "MCF7 [11]": {"test_system": "MCF7", "assay": "Cell cycle arrest in human MCF7 cells assessed as accumulation at sub-G1 phase at 1 uM measured after 72 hrs by PI staining based flow cytometry analysis", "type": "functional", "summary_of_the_method": "as §2"}, "HT-29 [12]": {"test_system": "HT-29", "assay": "Cell cycle arrest in human HT-29 cells assessed as accumulation at G2/M phase at 1 uM measured by PI staining based flow cytometry analysis", "type": "functional", "settings": "TDE = time-dependent effect", "summary_of_the_method": "as §2"}, "MCF7 [13]": {"test_system": "MCF7", "assay": "Induction of apoptosis in human MCF7 cells assessed as downregulation of Bcl-2 expression level measured after 72 hrs by Western blot analysis", "type": "functional, cell-based", "settings": "dose 0.05-0.5 µM", "summary_of_the_method": "as §3"}, "MCF7 [14]": {"test_system": "MCF7", "assay": "Induction of apoptosis in human MCF7 cells assessed as downregulation of Mcl-1 expression level measured after 72 hrs by Western blot analysis", "type": "functional, cell-based", "settings": "dose 0.05-0.5 µM", "summary_of_the_method": "as §3"}, "HT-29 [15]": {"test_system": "HT-29", "assay": "Induction of apoptosis in human HT29 cells assessed as cell apoptosis at 1 uM after 72 hrs by Annexin V-FITC and propidium iodide staining based flow cytometry", "type": "functional", "summary_of_the_method": "as §4"}, "HT-29 [16]": {"test_system": "HT-29", "assay": "Induction of apoptosis in human HT29 cells assessed as necrotic cells at 1 uM after 24 hrs by Annexin V-FITC and propidium iodide staining based flow cytometry (reference value: 3 %)", "type": "functional", "summary_of_the_method": "as §4"}, "HT-29 [17]": {"test_system": "HT-29", "assay": "Cell cycle arrest in human HT-29 cells assessed as accumulation at sub-G1 phase at 1 uM measured after 48 hrs by PI staining based flow cytometry analysis (reference value: 2.5 %)", "type": "functional", "summary_of_the_method": "as §2"}, "Tubulin (Homo sapiens)": {"target": "Tubulin (Homo sapiens) (UniProt P68371+Q9H4B7+P0DPH7+P68366+Q13509+Q71U36+P04350+Q3ZCM7+P07437+P68363+Q9BQE3+Q6PEY2+Q13885+Q9BVA1+Q9BUF5)", "assay": "Induction of microtubule depolymerization in human MCF7 cells at 10 to 100 nM after 16 hrs by immunofluorescence staining based confocal microscopic analysis", "type": "cell-based", "settings": "dose 10-100 nM", "summary_of_the_method": "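MCF-7 cells seeded 1 × 10^5 cells/mL on chamber slides, exposed 16 h to vehicle [1% ethanol (v/v)] or test agent (0.01, 0.05, 0.1 µM). Fixed in 4% paraformaldehyde, permeabilised in 0.5% Triton X-100, blocked in 5% BSA, then stained with anti-α-tubulin-FITC (DM1A) 2 h rt, Alexa Fluor 488 1 h, DAPI mount. Confocal imaging; three independent experiments.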"}, "MCF7 [18]": {"test_system": "MCF7", "assay": "Induction of apoptosis in human MCF7 cells assessed as total apoptotic cells at 1 uM after 48 hrs by Annexin V-FITC and propidium iodide staining based flow cytometry (reference value: 10 %)", "type": "functional", "summary_of_the_method": "as §1"}, "MCF7 [19]": {"test_system": "MCF7", "assay": "Antiproliferative activity against human MCF7 cells assessed as reduction in cell viability after 72 hrs by alamar blue assay", "type": "functional, cell-based", "settings": "MCF7, 72 h", "summary_of_the_method": "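Cells seeded at 5 x 10^3/well (MCF-7) or 1 x 10^4/well (HT-29, HEK-293T) and treated after 24 h with serial dilutions (0.001-100 µM) in 1% v/v ethanol vehicle. Alamar Blue 10% v/v added at 72 h, then 3-5 h at 37 °C in the dark; fluorescence ex 530/em 590 nm. Viability relative to vehicle; IC50 from dose-response curves; mean of three experiments in triplicate.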"}}, "note": "The source made the active and inactive calls. The calls are words filed in the database; no cut-off is given here.", "data": [{"smiles": "COc1ccc([C@H]2[C@H](O)C(=O)N2c2cc(OC)c(OC)c(OC)c2)cc1F", "values": [{"measurement": "Activity", "setting": "MCF7 [1]", "result": "Dose-dependent effect"}, {"measurement": "Activity", "setting": "MCF7 [2]", "result": 20, "unit": "%"}, {"measurement": "Activity", "setting": "MCF7 [3]", "result": 66, "unit": "%"}, {"measurement": "Activity", "setting": "MCF7 [4]", "result": "Dose-dependent effect"}, {"measurement": "inhibition", "setting": "Bos taurus", "result": "Active"}, {"measurement": "Activity", "setting": "HT-29 [5]", "result": 11, "unit": "%"}, {"measurement": "Activity", "setting": "MCF7 [6]", "result": "Dose-dependent effect"}, {"measurement": "Activity", "setting": "HT-29 [7]", "result": "Active"}, {"measurement": "Activity", "setting": "MCF7 [8]", "result": "Tde"}, {"measurement": "Activity", "setting": "HT-29 [9]", "result": 64, "unit": "%"}, {"measurement": "Ratio IC50", "setting": "[10]", "result": 7.33}, {"measurement": "Activity", "setting": "MCF7 [11]", "result": 15, "unit": "%"}, {"measurement": "Activity", "setting": "HT-29 [12]", "result": "Tde"}, {"measurement": "Activity", "setting": "MCF7 [13]", "result": "Dose-dependent effect"}, {"measurement": "Activity", "setting": "MCF7 [14]", "result": "Dose-dependent effect"}, {"measurement": "Activity", "setting": "HT-29 [15]", "result": 2, "unit": "%"}, {"measurement": "Activity", "setting": "HT-29 [16]", "result": 8, "unit": "%"}, {"measurement": "Activity", "setting": "HT-29 [17]", "result": 11, "unit": "%"}, {"measurement": "Activity", "setting": "Tubulin (Homo sapiens)", "result": "Active"}, {"measurement": "Activity", "setting": "MCF7 [18]", "result": 35, "unit": "%"}, {"measurement": "IC50", "setting": "MCF7 [19]", "result": 22, "unit": "nM"}]}]}
